ChEMBL document CHEMBL4513216, “Probing the Open Global Health Chemical Diversity Library for Multistage-Active Starting Points for Next-Generation Antimalarials” (ACS Infect Dis, 2020)

assay: Toxicity liver stage against HepG2, at 10uM; assay type: cell-based; set-up: test concentration 10 uM, cell line HepG2-A16-CD81EGFP; conditions: human, HepG2-A16-CD81EGFP cells; read-out: INHIBITION
In short: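 Uninfected HepG2-A16-CD81EGFP cells, 3 × 10^3 per well, 1536-well, plated on prespotted compound at 10 μM final, parasite-free screening media added to match infected plates; puromycin 10 μM positive, DMSO 0.5% negative; run in parallel with 48 h PbLuc assay at 37 °C, 5% CO2; viability by CellTiter-Glo luminescence, normalized to controls.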

In order of rising cytotoxicity at 10 µM:
1. CCc1cc(C(=O)N2CCC3(CCCN(CC4CC4)C3=O)C2)cs1 (stereo not given)  -164%
2. O=C(COC[C@@H]1CC[C@H]2[C@H](CCN2Cc2ccco2)O1)N1CCCC1  -161%
3. CN(C)C(=O)c1n[nH]c2c1CCN(Cc1nccs1)C2  -139%
4. COc1ccccc1C(C)(C)NC(=O)c1cc(NC(C)=O)ccc1F  -137%
5. COc1cccc2c1OCC(CNC(=O)CSc1ccccn1)C2 (stereo not given)  -135%
6. Cc1cnc(N2C[C@@H]3[C@@H](C(=O)NC(C)C)CCS(=O)(=O)[C@@H]3C2)nc1  -130%
7. COc1cccc(N2CCC(CNC(=O)N(C)Cc3ccco3)C2)c1 (stereo not given)  -130%
8. Cc1nc(N2CCOCC2)nc2c1COCC21CCN(CC(C)C)C1 (stereo not given)  -128%
9. O=C(Cc1cccs1)N1C[C@@H]2COC[C@]2(COc2cccnc2)C1  -21.1%
10. O=C(Nc1nccs1)N1CCCC(N2CCNC2=O)C1 (stereo not given)  -20.7%
11. Cn1c(NCC(O)c2ccc(F)c(F)c2)c(C#N)c(=O)n(C)c1=O (stereo not given)  -19.9%
12. CNC(=O)CN1CCC(NC(=O)Cc2ccc3c(c2)OCCO3)CC1  -18.3%
13. Cc1cccc(C)c1OCC(=O)N1CCOCC1c1ncon1 (stereo not given)  -17%
14. COc1ccc(CN(C)[C@@H]2CN(C(=O)c3ccnn3C)C[C@H]2O)cc1  -13.5%
15. CC(=O)c1ccc(C(=O)N2C[C@H]3CC[C@@H](C2)N(Cc2ccccc2)C3)s1  -13.3%
16. COc1cc(CNCC(O)c2ccccc2)cc2c1OCO2 (stereo not given)  -13%
17. O=C(c1ccccn1)N1CC(S(=O)(=O)c2ccc(Cl)cc2)C1  -12%
18. Cc1ccccc1C1CCCN1Cc1nc2c(cnn2C)c(=O)[nH]1 (stereo not given)  -12%
19. CC(=O)NCc1ccc(C(=O)N2CCCC2c2c(C)nn(C)c2C)o1 (stereo not given)  -11.3%
20. Cc1ccc(NS(=O)(=O)C=c2[nH]c(=O)n3cccc3c2=O)cc1  -10.7%
21. COCCNC(=O)Cn1cc(NC(=O)c2ccc(C(C)(C)C)cc2)cn1  -9.94%
22. c1coc(-c2nc3c(c(N4CCCN5CCC[C@H]5C4)n2)CCNCC3)c1  -9.88%
23. Cc1nc2n(n1)CC(NCc1ccc(Cl)c3cccnc13)CC2 (stereo not given)  -8.81%
24. NC(=O)CN1CCC(C(=O)NCCc2nc(-c3ccccc3)cs2)CC1  -7.85%
25. CC(C)(C)n1ncc2c(=O)[nH]c(N3CCN(CC(F)F)CC3)nc21  -7.8%
26. NC(=O)C1CCN(CC(=O)NCCc2c(F)cccc2F)CC1  -7.14%
27. Cc1ccc(C)c(C(O)Cn2cc(Cl)c(=O)[nH]c2=O)c1 (stereo not given)  -6.81%
28. CN(C)Cc1cnn(-c2ccccc2C(=O)N(C)Cc2ccccc2)c1  -6.54%
29. CCOCCN1CCN(CC(O)c2ccc(C)c(C)c2)CC1 (stereo not given)  -6.33%
30. CCc1ccc2nc(C)cc(C(=O)NC3CCC(=O)N(C)C3)c2c1 (stereo not given)  -5.85%
31. CCOC(=O)c1n[nH]cc1CN1CCOC(Cc2ccccc2)C1 (stereo not given)  -5.35%
32. CCCS(=O)(=O)c1ncc(CN2CCC(C)CC2)n1CC1CCCO1 (stereo not given)  -5.12%
33. Cc1nc2ccccc2nc1CN1CCCC(Cn2cncn2)C1 (stereo not given)  -4.57%
34. Cc1ccc(NC2CCN(C(=O)c3sccc3C3CC3)CC2)nn1  -4.51%
35. CC(C)c1nc(CN2CCN(Cc3ccccn3)CC2)cs1  -4.41%
36. CS(=O)(=O)CCC(=O)NC1CC(c2ccccc2Cl)C1 (stereo not given)  -4.19%
37. O=C(NCC(F)(F)F)C1CCCN(Cc2ccno2)C1 (stereo not given)  -4.13%
38. O=C(NCCc1csc(-c2ncccn2)n1)c1cnn2c1CCCC2  -3.88%
39. O=C1[C@H]2CN(Cc3ccccc3)C[C@H]2CN1CCN1CCCC1  -3.84%
40. O=C1CC(c2ccc(C(=O)O)cc2)c2ncn(-c3ccccc3F)c2N1 (stereo not given)  -3.51%
41. O=C(NCc1nc[nH]n1)c1cc(COc2cccc(C(F)(F)F)c2)[nH]n1  -3.26%
42. CNc1ncc(CN(C)C2CCN(C(C)C)CC2)cn1  -3.14%
43. COc1cc(Br)c(CNc2ccn(CCC(N)=O)n2)cc1OC  -2.87%
44. C[C@@H]1CN(C(=O)c2ccc(Br)cc2F)CC(C(N)=O)O1 (stereo not given in full)  -2.74%
45. Cc1ccc(CC(=O)N2CCN(CC(C)O)CC2)cn1 (stereo not given)  -2.37%
46. c1cncc(-c2noc(CN3CCCC(Cn4cncn4)C3)n2)c1 (stereo not given)  -2.18%
47. CCc1cnc(CN(C)C(=O)NC2CCN(c3ccccc3)C2)s1 (stereo not given)  -2.12%
48. CC(C)c1cc(C(=O)NCCn2nnc3ccccc32)no1  -1.95%
49. O=C(Nc1cccc2ccccc12)N1CCC(N2CCSCC2)CC1  -1.86%
50. CCCn1cnnc1CNC(=O)CC1C(=O)NCCN1CC(C)(C)C (stereo not given)  -0.798%
51. CC(C)Cc1nnc(NCc2ccsc2)o1  -0.699%
52. COCCN1CCCC2(CCN(c3nccnc3N(C)C)C2)C1=O (stereo not given)  -0.525%
53. COC(C)c1cccc(NCc2cccc(O)c2)c1 (stereo not given)  -0.334%
54. NC(=O)CN(C(=O)c1cccc(C(F)(F)F)c1)C1CCCC1  -0.296%
55. O=C(O)CSc1nnc(-c2ccn[nH]2)n1-c1ccccc1Cl  0.276%
56. CN(C)C(=O)CCN1CC(c2ccccc2)(c2ccccc2)CCC1=O  0.284%
57. Cc1ccc(C(=O)Nc2ccccc2F)n1C  0.339%
58. COc1ccc(C)cc1CC(=O)Nc1cc(C)n[nH]1  0.503%
59. O=C1C(Sc2nc(=O)ccn2C2CC2)CCN1c1ccccc1 (stereo not given)  1.27%
60. Cc1ccc(C(=O)NCCCC2(C3OCCO3)CCOCC2)cc1C  1.48%
61. Cc1cc(C)n(CC2CCCN2C(=O)c2ccc3nncn3c2)n1 (stereo not given)  2.01%
62. Cc1c(C(=O)NCC(C)(C)S(C)(=O)=O)cccc1-c1ccccn1  2.07%
63. O=C(C1CCSCC1)N1CCC2(CC1)COC(COCC1CC1)C2 (stereo not given)  2.56%
64. O=C(NC1CC1)N1CCCC2(CCNC2=O)C1 (stereo not given)  3%
65. Cc1c[nH]c(CN(C)C(=O)C(C)(C)NC(=O)c2cccs2)n1  3.08%
66. Cn1ccc(C(=O)N2CCCCC23CC(=O)N(Cc2ccccc2)C3)n1 (stereo not given)  3.64%
67. CC(=O)N1N=C(c2ccccc2)OC1C(=O)NCCc1ccc(Cl)cc1 (stereo not given)  3.68%
68. CS(=O)(=O)NC[C@@H]1OC[C@H]2CN(Cc3ccccc3)CC[C@H]21  4.82%
69. NC(=O)C1CCN(C(=O)CCCc2ccc(Cl)c(Cl)c2)CC1  5.34%
70. COc1ccc(OC)c(CN(C)c2ncc(S(N)(=O)=O)s2)c1  5.8%
71. CCOc1ccnc(N2CCN(C(=O)CCc3cnn(C)c3)CC2)n1  7.58%
72. CN1CCc2[nH]cnc2C12CCN(C(=O)c1noc3c1CCCC3)CC2  8.71%
73. Cn1cncc1CN1CCOC(Cc2ccccc2)C1 (stereo not given)  9.43%
74. NC(=O)COc1ccc(C(=O)NCCc2ccco2)cc1  10.1%
75. Cc1cnc(C(=O)N2C[C@@H]3CC[C@H]2CN(c2cnccn2)C3)cn1  10.1%
76. CC[C@@H]1N(Cc2cc(OC)cc(OC)c2)CCC[C@]12CCC(=O)N2C  11.8%
77. CCCc1nnsc1C(=O)N1CCCC1(C)C(=O)N1CCOCC1 (stereo not given)  12%
78. Cn1cccc1C(=O)COc1ccc(S(N)(=O)=O)cc1  12.4%
79. Cc1ccc(S(=O)(=O)Nc2cnn(C3CCOCC3)c2)cc1C  13.5%
80. CC1CCc2nn(CCNC(=O)c3cccs3)c(=O)cc2C1 (stereo not given)  17%
